# Measurements published in ChEMBL document CHEMBL4715682, “Potent trifluoromethoxy, trifluoromethylsulfonyl, trifluoromethylthio and pentafluorosulfanyl containing (1,3,4-oxadiazol-2-yl)benzamides against drug-resistant Gram-positive bacteria” (RSC Med Chem, 2020).
# Active and inactive are the calls of the source. The rule behind the calls is not given here.
# Experiments:
# Staphylococcus aureus [1] = assay: Antibacterial activity against Staphylococcus aureus ATCC 25923 assessed as inhibition of visible bacterial growth incubated for 18 to 20 hrs by CLSI method; assay type: functional; conditions: time 18-20 hrs
# Summary of the method: (§1)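 CLSI broth microdilution. Strains grown aerobically overnight on tryptic soy agar at 37 °C, adjusted to 0.5 McFarland and diluted in cation-adjusted Mueller–Hinton broth to about 5×10^5 CFU/mL. Compounds and control drugs serially diluted across the plate. Incubated aerobically at 37 °C for 18-20 h. MIC is the lowest concentration with no visible growth.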
# Staphylococcus aureus [2] = assay: Antibacterial activity against methicillin-resistant Staphylococcus aureus ATCC 33592 assessed as inhibition of visible bacterial growth incubated for 18 to 20 hrs by CLSI method; assay type: functional; conditions: time 18-20 hrs; summary of the method: as §1
# Staphylococcus aureus [3] = assay: Antibacterial activity against methicillin-sensitive Staphylococcus aureus ATCC 6538 assessed as inhibition of visible bacterial growth incubated for 18 to 20 hrs by CLSI method; assay type: functional; conditions: time 18-20 hrs; summary of the method: as §1
# Staphylococcus aureus [4] = assay: Antibacterial activity against methicillin-sensitive Staphylococcus aureus NRS 107 assessed as inhibition of visible bacterial growth incubated for 18 to 20 hrs by CLSI method; assay type: functional; conditions: time 18-20 hrs; summary of the method: as §1
# Staphylococcus aureus [5] = assay: Antibacterial activity against methicillin-resistant Staphylococcus aureus NRS 119 assessed as inhibition of visible bacterial growth incubated for 18 to 20 hrs by CLSI method; assay type: functional; conditions: time 18-20 hrs; summary of the method: as §1
# Staphylococcus aureus [6] = assay: Antibacterial activity against methicillin-resistant Staphylococcus aureus NRS382 assessed as inhibition of visible bacterial growth incubated for 18 to 20 hrs by CLSI method; assay type: functional; conditions: time 18-20 hrs; summary of the method: as §1
# Staphylococcus aureus [7] = assay: Antibacterial activity against methicillin-resistant Staphylococcus aureus NRS383 assessed as inhibition of visible bacterial growth incubated for 18 to 20 hrs by CLSI method; assay type: functional; conditions: time 18-20 hrs; summary of the method: as §1
# Staphylococcus aureus [8] = assay: Antibacterial activity against methicillin-resistant Staphylococcus aureus NRS384 assessed as inhibition of visible bacterial growth incubated for 18 to 20 hrs by CLSI method; assay type: functional; conditions: time 18-20 hrs; summary of the method: as §1
# Staphylococcus aureus [9] = assay: Antibacterial activity against methicillin-resistant Staphylococcus aureus NRS123 assessed as inhibition of visible bacterial growth incubated for 18 to 20 hrs by CLSI method; assay type: functional; conditions: time 18-20 hrs; summary of the method: as §1
# Staphylococcus aureus [10] = assay: Antibacterial activity against methicillin-resistant Staphylococcus aureus NRS385 assessed as inhibition of visible bacterial growth incubated for 18 to 20 hrs by CLSI method; assay type: functional; conditions: time 18-20 hrs; summary of the method: as §1
# Staphylococcus aureus [11] = assay: Antibacterial activity against methicillin-resistant Staphylococcus aureus NRS386 assessed as inhibition of visible bacterial growth incubated for 18 to 20 hrs by CLSI method; assay type: functional; conditions: time 18-20 hrs; summary of the method: as §1
# Staphylococcus aureus [12] = assay: Antibacterial activity against methicillin-resistant Staphylococcus aureus NRS387 assessed as inhibition of visible bacterial growth incubated for 18 to 20 hrs by CLSI method; assay type: functional; conditions: time 18-20 hrs; summary of the method: as §1
# Staphylococcus aureus [13] = assay: Antibacterial activity against methicillin-resistant Staphylococcus aureus NRS483 assessed as inhibition of visible bacterial growth incubated for 18 to 20 hrs by CLSI method; assay type: functional; conditions: time 18-20 hrs; summary of the method: as §1
# Staphylococcus aureus [14] = assay: Antibacterial activity against methicillin-resistant Staphylococcus aureus NRS484 assessed as inhibition of visible bacterial growth incubated for 18 to 20 hrs by CLSI method; assay type: functional; conditions: time 18-20 hrs; summary of the method: as §1
# Staphylococcus aureus [15] = assay: Antibacterial activity against vancomycin-resistant Staphylococcus aureus 10 assessed as inhibition of visible bacterial growth incubated for 18 to 20 hrs by CLSI method; assay type: functional; conditions: time 18-20 hrs; summary of the method: as §1
# Staphylococcus aureus [16] = assay: Antibacterial activity against vancomycin-resistant Staphylococcus aureus 12 assessed as inhibition of visible bacterial growth incubated for 18 to 20 hrs by CLSI method; assay type: functional; conditions: time 18-20 hrs; summary of the method: as §1
# [17] = system: Staphylococcus epidermidis; assay: Antibacterial activity against Staphylococcus epidermidis NRS101 assessed as inhibition of visible bacterial growth incubated for 18 to 20 hrs by CLSI method; assay type: functional; conditions: time 18-20 hrs
# Summary of the method: (§2)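 Broth microdilution per CLSI. Strains grown aerobically overnight on TSA at 37 °C, suspended to 0.5 McFarland, diluted in CAMHB to about 5×10^5 CFU/mL. Agents serially diluted across plate; aerobic incubation 37 °C for 18-20 h. MIC = lowest concentration completely preventing visible growth.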
# Streptococcus pneumoniae [18] = assay: Antibacterial activity against cephalosporin-resistant Streptococcus pneumoniae ATCC 51916 assessed as inhibition of visible bacterial growth incubated for 18 to 20 hrs by CLSI method; assay type: functional; conditions: time 18-20 hrs; summary of the method: as §1
# Streptococcus pneumoniae [19] = assay: Antibacterial activity against […] Streptococcus pneumoniae ATCC 700677 assessed as inhibition of visible bacterial growth incubated for 18 to 20 hrs by CLSI method; assay type: functional; conditions: time 18-20 hrs; summary of the method: as §1
# Enterococcus faecalis [20] = assay: Antibacterial activity against vancomycin- resistant Enterococcus faecalis ATCC 51299 assessed as inhibition of visible bacterial growth incubated for 18 to 20 hrs by CLSI method; assay type: functional; conditions: time 18-20 hrs; summary of the method: as §1
# Enterococcus faecalis [21] = assay: Antibacterial activity against vancomycin- resistant Enterococcus faecalis ATCC 700221 assessed as inhibition of visible bacterial growth incubated for 18 to 20 hrs by CLSI method; assay type: functional; conditions: time 18-20 hrs; summary of the method: as §1
# Listeria monocytogenes = assay: Antibacterial activity against Listeria monocytogenes ATCC 19111 assessed as inhibition of visible bacterial growth incubated for 18 to 20 hrs by CLSI method; assay type: functional; conditions: time 18-20 hrs; summary of the method: as §2
# Escherichia coli = assay: Antibacterial activity against Escherichia coli ATCC 25404 assessed as inhibition of visible bacterial growth at 16 ug/ml incubated for 18 to 20 hrs by CLSI method; assay type: functional, organism-based; conditions: B ATCC 25404, dose 16.0 µg/ml, time 18-20 hrs; summary of the method: as §1
# Pseudomonas aeruginosa = assay: Antibacterial activity against Pseudomonas aeruginosa ATCC 27853 assessed as inhibition of visible bacterial growth at 16 ug/ml incubated for 18 to 20 hrs by CLSI method; assay type: functional, organism-based; conditions: dose 16.0 µg/ml, time 18-20 hrs; summary of the method: as §1
# Acinetobacter baumannii = assay: Antibacterial activity against Acinetobacter baumannii ATCC 19606 RW4 assessed as inhibition of visible bacterial growth at 16 ug/ml incubated for 18 to 20 hrs by CLSI method; assay type: functional, organism-based; conditions: ATCC 19606 = CIP 70.34 = JCM 6841 RW4, dose 16.0 µg/ml, time 18-20 hrs; summary of the method: as §1
# Caco-2 = assay: Cytotoxicity against human Caco2 cells assessed as reduction in cell viability at 128 ug/ml incubated for 2 hrs by MTS assay; assay type: cell-based; conditions: caco-2, 2 h, dose 128 µg/ml
# [22] = Hemolytic activity in human RBC at 128 ug/ml incubated for 60 mins relative to control; assay type: ADME, cell-based, Erythrocyte; conditions: red blood cells (erythrocytes), dose 128 µg/ml, read-out: Activity
# Summary of the method: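 Single-donor human erythrocytes as a 5% v/v suspension in PBS. Compounds serially diluted in PBS, in triplicate, and incubated with RBCs at 37 °C for 60 min. PBS served as the negative control and Triton-X as the positive control. Samples spun at 4,000 rpm for 5 min and supernatant absorbance read at 540 nm. Percent hemolysis = 100×(sample−negative)/(positive−negative).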
# Staphylococcus aureus [23] = assay: Bactericidal activity against methicillin-resistant Staphylococcus aureus ATCC 33592 assessed as reduction in bacterial growth incubated for 18 hrs by CLSI method; assay type: functional
# Staphylococcus aureus [24] = assay: Synergistic antibacterial activity against methicillin-resistant Staphylococcus aureus ATCC 33592 assessed as fractional inhibitory concentration index in presence of linezolid by checkerboard assay; assay type: functional
# Staphylococcus aureus [25] = assay: Synergistic antibacterial activity against methicillin-resistant Staphylococcus aureus ATCC 33592 assessed as fractional inhibitory concentration index in presence of methicillin by checkerboard assay; assay type: functional
# Staphylococcus aureus [26] = assay: Synergistic antibacterial activity against methicillin-resistant Staphylococcus aureus ATCC 33592 assessed as fractional inhibitory concentration index in presence of daptomycin by checkerboard assay; assay type: functional
# Staphylococcus aureus [27] = assay: Synergistic antibacterial activity against methicillin-resistant Staphylococcus aureus ATCC 33592 assessed as fractional inhibitory concentration index in presence of Vancomycin; assay type: functional
# Staphylococcus aureus [28] = assay: Antibacterial activity against methicillin-resistant Staphylococcus aureus ATCC 33592 assessed as reduction in bacterial count at 3 x MIC incubated upto 24 hrs by time kill analysis; assay type: functional; conditions: time hrs <=24
# Summary of the method: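 Time-kill assay. […] Samples taken at 0, 2, 4, 8, 12 and 24 h, serially diluted in PBS and plated on tryptic soy agar. Viable CFU/mL counted after 18-20 h at 37 °C.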
# J774 = assay: Cytotoxicity against mouse J774 cells assessed as reduction in cell viability at 32 ug/ml incubated for 24 hrs by MTS assay; assay type: cell-based; conditions: j774, 24 h, dose 32 µg/ml
# Staphylococcus aureus [29] = assay: Antibacterial activity against methicillin-resistant Staphylococcus aureus USA400 infected in mouse J774 cells assessed as log reduction in intracellular growth at 8 ug/ml incubated for 18 to 22 hrs; assay type: functional; conditions: dose 8 µg/ml; time 18-22 hrs
# Summary of the method: (§3)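 J774 murine macrophages grown in DMEM with 10% FBS at 37 °C, 5% CO2. Cells infected with MRSA USA400 at MOI about 10:1 for 1 h, then washed with gentamicin to remove extracellular bacteria. Agents added at 8 or 16 μg/mL in triplicate, with DMSO vehicle control, for 24 h. Cells lysed with 0.1% Triton-X, lysates plated on tryptic soy agar, and CFU counted after 18-22 h at 37 °C. Analysed by two-way ANOVA with Dunnett's test.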
# Staphylococcus aureus [30] = assay: Antibacterial activity against methicillin-resistant Staphylococcus aureus USA400 infected in mouse J774 cells assessed as log reduction in intracellular growth at 16 ug/ml incubated for 18 to 22 hrs; assay type: functional; conditions: dose 16 µg/ml; time 18-22 hrs; summary of the method: as §3
smiles,measurement,setting,value
O=C(Nc1nnc(-c2cccs2)o1)c1ccc(SC(F)(F)F)cc1,MIC,Staphylococcus aureus [1],0.5 µg/mL
same,MIC,Staphylococcus aureus [2],0.5 µg/mL
same,MIC,Staphylococcus aureus [3],0.5 µg/mL
same,MIC,Staphylococcus aureus [4],0.25 µg/mL
same,MIC,Staphylococcus aureus [5],0.5 µg/mL
same,MIC,Staphylococcus aureus [6],0.5 µg/mL
same,MIC,Staphylococcus aureus [7],0.25 µg/mL
same,MIC,Staphylococcus aureus [8],0.5 µg/mL
same,MIC,Staphylococcus aureus [9],0.5 µg/mL
same,MIC,Staphylococcus aureus [10],2 µg/mL
same,MIC,Staphylococcus aureus [11],0.5 µg/mL
same,MIC,Staphylococcus aureus [12],0.125 µg/mL
same,MIC,Staphylococcus aureus [13],0.5 µg/mL
same,MIC,Staphylococcus aureus [14],0.5 µg/mL
same,MIC,Staphylococcus aureus [15],0.5 µg/mL
same,MIC,Staphylococcus aureus [16],0.5 µg/mL
same,MIC,[17],0.25 µg/mL
same,MIC,Streptococcus pneumoniae [18],0.25 µg/mL
same,MIC,Streptococcus pneumoniae [19],0.25 µg/mL
same,MIC,Enterococcus faecalis [20],4 µg/mL
same,MIC,Enterococcus faecalis [21],4 µg/mL
same,MIC,Listeria monocytogenes,0.5 µg/mL
same,inhibition,Escherichia coli,inactive
same,inhibition,Pseudomonas aeruginosa,inactive
same,inhibition,Acinetobacter baumannii,inactive
same,Activity,Caco-2,Non-Toxic
same,"hemolysis at 1 h, 128 ug/ml",[22],19%
same,MBC,Staphylococcus aureus [23],1 µg/mL
same,fractional inhibitory concentration index (FICI),Staphylococcus aureus [24],0.0625
same,fractional inhibitory concentration index (FICI),Staphylococcus aureus [25],0.5
same,fractional inhibitory concentration index (FICI),Staphylococcus aureus [26],0.63
same,fractional inhibitory concentration index (FICI),Staphylococcus aureus [27],1
same,Activity,Staphylococcus aureus [28],4.2 log10CFU/ml
same,Activity,J774,Non-Toxic
same,Activity,Staphylococcus aureus [29],0.7 log10CFU/ml
same,Activity,Staphylococcus aureus [30],0.9 log10CFU/ml
